pIC50: −log10 of the molar value. The source made the active and inactive calls. The rule behind the calls is not given here.
Assays:
Aromatase [1] = target: T1, Aromatase (Homo sapiens, UniProt P11511); test: Inhibition of human recombinant aromatase at 50 uM
T1 sequence (P11511 whole entry): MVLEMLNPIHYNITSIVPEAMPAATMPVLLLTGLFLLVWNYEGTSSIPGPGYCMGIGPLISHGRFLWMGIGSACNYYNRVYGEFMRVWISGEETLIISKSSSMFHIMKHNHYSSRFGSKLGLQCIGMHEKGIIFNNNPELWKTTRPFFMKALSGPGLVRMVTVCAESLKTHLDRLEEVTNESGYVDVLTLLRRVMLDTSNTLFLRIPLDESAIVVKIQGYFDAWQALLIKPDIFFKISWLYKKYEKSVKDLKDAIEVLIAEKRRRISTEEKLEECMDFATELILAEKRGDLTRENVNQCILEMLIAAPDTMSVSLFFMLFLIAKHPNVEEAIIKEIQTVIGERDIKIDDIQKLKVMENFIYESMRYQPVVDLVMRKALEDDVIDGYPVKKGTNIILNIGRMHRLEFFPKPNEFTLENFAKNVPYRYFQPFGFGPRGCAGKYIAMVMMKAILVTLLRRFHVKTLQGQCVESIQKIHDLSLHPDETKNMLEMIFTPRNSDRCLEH

[2] = test system: Cyp1A (Rattus norvegicus); test: Inhibition of beta-naphthoflavone-induced Cyp1A in rat H4IIE cell at 50 uM; settings: H4IIE cells with beta-naphthoflavone-induced Cyp1A
[3] = Inhibition of beta-naphthoflavone-induced Cyp1A in rat […] cell; type: cell-based
How it was run: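 Enzyme source: homogenates of β-naphthoflavone-induced H4IIE rat hepatoma cells. Cyp1A activity measured as dealkylation of 3-cyano-7-ethoxycoumarin to fluorescent 3-cyano-7-hydroxycoumarin, expressed in nmol/min/mg protein. α-Naphthoflavone positive control. Dose-response to IC50; percent inhibition given at 50 µM final concentration.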

[4] = Superoxide anion radical scavenging activity upto 50 uM; type: functional
How it was run: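 Superoxide anion generated by xanthine oxidase oxidising hypoxanthine to uric acid; scavenging tested up to 50 µM.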

[5] = target: Prostaglandin G/H synthase 1 (Homo sapiens) (UniProt P23219); test: Inhibition of COX1 at 100 uM
How it was run: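 COX-1 (prostaglandin G/H synthase) activity followed by oxygen consumption during conversion of arachidonic acid to prostaglandins; single concentration 100 µM; IC50 only if inhibition exceeds 50%.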

[6] = DPPH radical scavenging activity upto 250 uM; type: functional
How it was run: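 Photometric reaction with stable DPPH free radical in microplate format, compounds up to 250 µM.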

Aromatase [7] = target: T1, Aromatase; test: Inhibition of human recombinant aromatase
[8] = Cytotoxicity against mouse Hepa 1c1c7 cells upto 50 uM; type: cell-based
How it was run: (§1)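 Hepa 1c1c7 murine hepatoma cultures exposed in parallel with the QR induction assay; tested up to 400 µM for one hydroxanthone and up to 50 µM for the others; cytotoxicity judged alongside QR specific activity.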

[9] = Cytotoxicity against mouse Hepa 1c1c7 cells upto 400 uM; type: cell-based; how it was run: as §1

Prostaglandin G/H synthase 1 (Homo sapiens), sequence (P23219 whole entry): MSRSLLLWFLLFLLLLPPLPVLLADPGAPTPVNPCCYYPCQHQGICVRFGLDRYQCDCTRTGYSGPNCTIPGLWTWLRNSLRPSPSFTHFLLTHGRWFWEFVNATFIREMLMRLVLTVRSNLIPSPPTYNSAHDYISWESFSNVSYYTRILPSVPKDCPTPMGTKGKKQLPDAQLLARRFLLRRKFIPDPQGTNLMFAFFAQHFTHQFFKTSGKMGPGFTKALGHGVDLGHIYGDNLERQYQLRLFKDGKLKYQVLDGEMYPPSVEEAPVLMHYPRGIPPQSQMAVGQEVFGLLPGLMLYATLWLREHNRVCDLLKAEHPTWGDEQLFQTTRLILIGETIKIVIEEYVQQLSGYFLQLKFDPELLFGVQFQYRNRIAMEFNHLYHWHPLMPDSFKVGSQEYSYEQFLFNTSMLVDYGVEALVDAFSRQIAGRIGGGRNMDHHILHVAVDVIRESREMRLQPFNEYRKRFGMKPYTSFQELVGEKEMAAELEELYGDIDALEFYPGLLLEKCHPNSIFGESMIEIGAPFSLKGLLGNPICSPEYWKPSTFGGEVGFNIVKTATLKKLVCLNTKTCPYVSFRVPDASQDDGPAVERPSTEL

| inhibition at 50 µM (Aromatase [1]) | inhibition at 50 µM [2] | pIC50 [3] | inhibition [5] | pIC50 (Aromatase [7]) | Structure (SMILES) | Activity [4] | Activity [6] | Activity [8] | Activity [9] |
| --- | --- | --- | --- | --- | --- | --- | --- | --- | --- |
| 25% | 28% | < 4.30 | < 50% | – | Cc1cc(O)c(C(=O)c2c(O)cccc2O)c(C(=O)O)c1 [MONODICTYPHENONE] | inactive | inactive | – | – |
| – | – | 5.52 | < 50% | 4.55 | COc1cc(O)c2c(c1)O[C@]1(C)[C@@H](O)[C@@H](C)C[C@H](O)[C@@H]1C2=O [MONODICTYSIN C] | inactive | inactive | Not Active | – |
| – | – | 8.46 | – | – | O=c1cc(-c2ccccc2)oc2c1ccc1ccccc12 [ALPHA-NAPHTHOFLAVONE] | – | – | – | – |
| 32% | 40% | < 4.30 | < 50% | – | Cc1cc(O)c2c(c1)O[C@]1(C)[C@@H](O)[C@@H](O)C[C@H](O)[C@@H]1C2=O [MONODICTYSIN A] | inactive | inactive | – | Not Active |
| 37% | – | 4.46 | < 50% | – | Cc1cc(C(=O)O)c2c(=O)c3c(O)cccc3oc2c1 [MONODICTYXANTHONE] | inactive | inactive | – | – |
| 9% | – | 4.63 | < 50% | – | C[C@H]1C[C@H](O)[C@@H]2C(=O)c3c(O)cccc3O[C@]2(C)[C@H]1O [MONODICTYSIN B] | inactive | inactive | Not Active | – |

Source: ChEMBL document CHEMBL1142864, “Potential cancer chemopreventive in vitro activities of monomeric xanthone derivatives from the marine algicolous fungus Monodictys putredinis” (J Nat Prod, 2007)
